From ChEMBL document CHEMBL4152233, “Design, synthesis and anthelmintic activity of 7-keto-sempervirol analogues” (Eur J Med Chem, 2018) come the findings set out here.

Data set [1] relates to Schistosoma mansoni. Description: Antischistosomal activity against schistosomula of Schistosoma mansoni assessed as effect on parasite phenotype by throughput high content image analysis. In kind it is functional, organism-based. The essentials:
(§1)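 Puerto Rican (NMRI) strain cercariae were mechanically transformed to schistosomula. About 120 larvae were co-cultured with compound for 72 hr at 37 °C, 5% CO2, at 0.625% DMSO final. Controls were DMSO and auranofin. Motility and phenotype were scored by automated image analysis, with a hit threshold of ≤-0.15 (phenotype) and ≤-0.35 (motility) in ≥70% of larvae. Runs were in duplicate, and IC50 was estimated from dose-response curves.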

The subject of data set [2] is Schistosoma mansoni. Put plainly: Antischistosomal activity against schistosomula of Schistosoma mansoni assessed as effect on parasite motility by throughput high content image analysis. In kind it is functional, organism-based. The method, boiled down:
as §1

A short description of data set [3]: Cytotoxicity against human HepG2 cells after 24 hrs by MTT assay. In kind it is cell-based. The method, boiled down:
(§2)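 Cells were grown to about 80% confluence (HepG2 in BME, MDBK in EMEM, each with 10% FBS). They were seeded at 2.5 x10^4 per well and rested 24 hr, then exposed 24 hr to compound at 100–0.01 µM (1.25% DMSO). Controls were DMSO and 1% Triton X-100. Viability was read by MTT, and CC50 came from dose-response curves run in triplicate.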

A short description of data set [4]: Cytotoxicity against MDBK cells after 24 hrs by MTT assay. Particulars: cattle. The data set is classed as cell-based, Bos taurus. The method, boiled down:
as §2

The subject of data set [5] is Schistosoma mansoni. Description: Antischistosomal activity against adult stage of Schistosoma mansoni assessed as effect on parasite motility after 72 hrs by microscopic method. The data set is classed as functional, organism-based. The method, boiled down: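 Mice were infected percutaneously with 200 cercariae, and adults were recovered by portal perfusion at seven weeks. Three worm pairs per well in modified DMEM with 10% FCS were given compound at 50, 25, 12.5 and 6.25 µM final (0.3% DMSO) for 72 hr at 37 °C, 5% CO2. Controls were DMSO and auranofin. Worms were scored manually by microscopy at 24, 48 and 72 hr. Experiments were run in duplicate.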

Data set [6] has as its system Schistosoma mansoni. Description: Antischistosomal activity against schistosomula of Schistosoma mansoni at 25 uM by throughput high content image analysis. In kind it is functional, organism-based. The essentials:
as §1

Data set [7] can be described thus: Selectivity index, ratio of IC50 for MDBK cells to IC50 for antischistosomal activity against schistosomula of Schistosoma mansoni assessed as effect on parasite phenotype. In kind it is toxicity. The settings on record: cattle, read-out: Ratio IC50. The essentials:
(§3)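 Selectivity index was calculated as the CC50 from the HepG2 or MDBK MTT assay divided by the schistosomula phenotype or motility IC50 from the 72 hr image-based screen.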

Data set [8] can be described thus: Selectivity index, ratio of IC50 for MDBK cells to IC50 for antischistosomal activity against schistosomula of Schistosoma mansoni assessed as effect on parasite motility. In kind it is toxicity. The settings on record: cattle, read-out: Ratio IC50. The method, boiled down: as §3
Data set [9] can be described thus: Selectivity index, ratio of IC50 for human HepG2 cells to IC50 for antischistosomal activity against schistosomula of Schistosoma mansoni assessed as effect on parasite phenotype. In kind it is toxicity. Particulars: read-out: Ratio IC50. The essentials: as §3
Data set [10] in a line: Selectivity index, ratio of IC50 for human HepG2 cells to IC50 for antischistosomal activity against schistosomula of Schistosoma mansoni assessed as effect on parasite motility. In kind it is toxicity. The settings on record: read-out: Ratio IC50. The essentials:
as §3

In data set [11] the test system is Fasciola hepatica. Description: Antifasciola activity against newly excysted juveline stage of Fasciola hepatica Italian assessed as effect on parasite phenotype after 72 hrs. In kind it is functional, organism-based. The essentials:
(§4)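 NEJs came from Italian-strain metacercariae, excysted either by pepsin/HCl or by needle rupture, then 1 hr in sodium tauroglycocholate. They were plated at 25 per well in RPMI-1640 with 1% FCS. Screening was at 25 and 12.5 µM, then titration from 10 to 0.625 µM (0.16% DMSO). Controls were DMSO and 10 µM triclabendazole. Motility and phenotype were scored at 72 hr, with IC50 from dose-response curves.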

In data set [12] the test system is Fasciola hepatica. Put plainly: Antifasciola activity against newly excysted juveline stage of Fasciola hepatica Italian assessed as effect on parasite motility after 72 hrs. The data set is classed as functional, organism-based. The method, boiled down: as §4
The nature of data set [13]: Selectivity index, ratio of IC50 for human HepG2 cells to IC50 for newly excysted juveline stage of Fasciola hepatica Italian assessed as effect on parasite phenotype. In kind it is toxicity. Particulars: read-out: Ratio IC50. The method, boiled down: (§5)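 Selectivity index was calculated as the CC50 from the HepG2 or MDBK MTT assay divided by the F. hepatica NEJ phenotype or motility IC50 from the 72 hr manual scoring assay.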

Data set [14] in a line: Selectivity index, ratio of IC50 for human HepG2 cells to IC50 for newly excysted juveline stage of Fasciola hepatica Italian assessed as effect on parasite motility. The data set is classed as toxicity. Particulars: read-out: Ratio IC50. The essentials:
as §5

The nature of data set [15]: Selectivity index, ratio of IC50 for MDBK cells to IC50 for newly excysted juveline stage of Fasciola hepatica Italian assessed as effect on parasite phenotype. In kind it is toxicity. The settings on record: cattle, read-out: Ratio IC50. The method, boiled down:
as §5

Data set [16] in a line: Selectivity index, ratio of IC50 for MDBK cells to IC50 for newly excysted juveline stage of Fasciola hepatica Italian assessed as effect on parasite motility. In kind it is toxicity. Particulars: cattle, read-out: Ratio IC50. The essentials: as §5

As usually defined, the pIC50 is the IC50 on a negative log10 scale, so that one unit is a factor of ten. As usually defined, the CC50 is the concentration that lowers cell viability or growth by half.

pIC50: −log10 of the molar value. Activity calls are given as the source filed them.

In the case of `COc1ccc(CC/C=C(\C)CCC=C(C)C)cc1`, the pIC50 in data set [1] and in data set [2] was 4.40 each time. In addition, the cytotoxic concentration (CC50) at 24 h in data set [3] and in data set [4] was above 100 µM each time.

Consider `COc1ccc(CC(=O)C2=C(C)CCCC2(C)C)cc1`, for which the pIC50 in data set [1] is 4.60; in data set [2], 4.72; in data set [5] it was below 4.30. In data set [6], the result was Active. The CC50 at 24 h in data set [3] is above 100 µM; in data set [4] it was 91.1 µM. The selectivity ratio in data set [7] was found to be 3.6; in data set [8], 4.8.

Consider `COc1cccc(CC/C=C(\C)CCC=C(C)C)c1`, for which the pIC50 in [1] is 4.36; in data set [2], 4.57. Besides, the CC50 at 24 h in data set [3] and in data set [4] was above 100 µM each time.

Consider `CC1(C)CCC[C@]2(C)c3ccccc3C(=O)C[C@@H]12` (relative stereo), for which the pIC50 was 4.40 in [1] and 4.83 in [2]. Further, the CC50 at 24 h was 84.2 µM in data set [3] and above 100 µM in data set [4]. Also, the selectivity ratio in [9] is 2.1; in [10], 5.7.

As to `CC(C)=CCC/C(C)=C/CCc1ccccc1`, the negative logarithm of the IC50 (pIC50) in data set [1] and in data set [2] was 4.36 each time. For the same compound, the CC50 at 24 h in data set [3] and in [4] was above 100 µM in each case.

For the compound `COc1cccc(CC(O)C2=C(C)CCCC2(C)C)c1` (stereo unspecified), the pIC50 in [1] was 4.40; in data set [2], 4.63. Also, the cytotoxic concentration (CC50) at 24 h in [3] and in data set [4] was above 100 µM each time.

For `COc1ccc2c(c1)CC[C@H]1C(C)(C)CCC[C@]21C` (relative stereo), the values for the pIC50 in data set [1] and in data set [2] were 4.36 and 4.55, respectively. Besides, the results for the CC50 at 24 h in data set [3] and in data set [4] were 89 µM and above 100 µM, respectively. Further, the selectivity ratio in [9] was 2.1; in data set [10], 3.3.

As for `COc1cccc(CC(=O)C2=C(C)CCCC2(C)C)c1`, the negative-log IC50 (pIC50) in data set [1] is 4.38; in data set [2], 4.55. Moreover, the CC50 at 24 h in data set [3] and in [4] was above 100 µM each time.

Turning to `COc1ccc2c(c1)[C@@]1(C)CCCC(C)(C)[C@H]1C(=O)C2=O` (relative stereo), the figures for the pIC50 in data set [1] and in [2] were 4.36 and 4.58, respectively. Moreover, the CC50 at 24 h in data set [3] and in [4] was above 100 µM throughout.

With `CC1(C)CCC[C@]2(C)c3ccccc3C(=O)C(=O)[C@H]12` (relative stereo), the pIC50 is 4.60 in data set [1], 4.89 in [2] and below 4.30 in data set [5]. For the same compound, in [6], the outcome was Active. For the same compound, the CC50 at 24 h in data set [3] and in [4] was above 100 µM in each case.

Regarding `CC1=C(C(=O)Cc2ccc(C(C)(C)C)cc2)C(C)(C)CCC1`, the pIC50 is 4.55 in data set [1] and 4.72 in data set [2]. Also, the CC50 at 24 h in data set [3] and in data set [4] was above 100 µM each time.

For the compound `CC1(C)CCC[C@]2(C)c3ccc(O)cc3C(=O)C[C@@H]12` (relative stereo), the results for the pIC50 in data set [1] and in data set [2] were 4.55 and 4.66, respectively. Besides, the results for the CC50 at 24 h in [3] and in data set [4] were 65.1 µM and above 100 µM, respectively. For the same compound, the selectivity ratio came to 2.3 in data set [9] and 3 in [10].

For `COc1cc(CC(O)C2=C(C)CCCC2(C)C)cc(OC)c1OC` (stereo unspecified), the pIC50 in [1] and in data set [2] was 4.36 each time. Besides, the CC50 at 24 h in data set [3] and in data set [4] was above 100 µM each time.

As for `CC1=C(C(O)Cc2ccc(C(C)C)cc2)C(C)(C)CCC1` (stereo unspecified), the results for the pIC50 in data set [1] and in data set [2] were 4.40 and 4.56, respectively. For the same compound, the CC50 at 24 h in data set [3] and in data set [4] was above 100 µM throughout.

`CC1=C(C(O)Cc2ccccc2)C(C)(C)CCC1` (stereo unspecified): the pIC50 in [1] was 4.36; in data set [2], 4.67. Also, the cytotoxic concentration (CC50) at 24 h in data set [3] and in [4] was above 100 µM each time.

Take `COc1ccc2c(c1)C(=O)C(=O)[C@@H]1C(C)(C)CCC[C@]21C` (relative stereo): the figures for the pIC50 in data set [1], in data set [2] and in data set [5] were 4.64, 5.19 and below 4.30, respectively. In [6], the result was Active. Also, the CC50 at 24 h in data set [3] is 84.9 µM; in [4], above 100 µM. Further, the selectivity ratio in data set [9] stood at 3.7; in [10], 13.2.

`COc1cc(CC(=O)C2=C(C)CCCC2(C)C)cc(OC)c1OC`: the pIC50 was 4.36 in data set [1] and 4.57 in data set [2]. Moreover, the 50% cytotoxic concentration (CC50) at 24 h in data set [3] and in [4] was above 100 µM throughout.

As for `CC1=C(C(=O)Cc2ccc(C(C)C)cc2)C(C)(C)CCC1`, the negative logarithm of the IC50 (pIC50) is 4.60 in data set [1], 4.74 in data set [2] and below 4.30 in data set [5]. In addition, in data set [6], the outcome was Active. Further, the figures for the CC50 at 24 h in data set [3] and in data set [4] were 71.7 µM and above 100 µM, respectively. In addition, the selectivity ratio in data set [9] turned out to be 2.8; in data set [10], 3.9.

With `COc1ccc2c(c1)[C@@]1(C)CCCC(C)(C)[C@@H]1CC2` (relative stereo), the pIC50 in [1] is 4.36; in [2] it was 4.58. The CC50 at 24 h in data set [3] and in data set [4] was above 100 µM in each case.

As for `COc1ccc(CC(O)C2=C(C)CCCC2(C)C)cc1` (stereo unspecified), the pIC50 was 4.37 in data set [1] and 4.58 in data set [2]. In addition, the CC50 at 24 h in data set [3] and in data set [4] was above 100 µM each time.

For the compound `CC1=C(C(O)Cc2ccc(C(C)(C)C)cc2)C(C)(C)CCC1` (stereo unspecified), the negative logarithm of the IC50 (pIC50) in [1] was 4.40; in data set [2], 4.59. Also, the CC50 at 24 h in [3] and in data set [4] was above 100 µM each time.

On to `CC(C)c1cc2c(cc1O)C(=O)C[C@H]1C(C)(C)CCC[C@]21C`, for which the pIC50 in data set [1] is 4.66; in data set [2], 4.58; in data set [11], 4.77; in data set [12] it was 4.88. For the same compound, the CC50 at 24 h is 80 µM in data set [3] and 63.8 µM in data set [4]. In addition, the selectivity ratio in data set [9] was 3.7; in data set [10], 3.1; in data set [7], 2.9; in [8], 2.4; in data set [13], 4.8; in data set [14], 6.1. In addition, the selectivity ratio in data set [15] stood at 3.8; in data set [16], 4.9.

`CC1=C(C(=O)Cc2ccccc2)C(C)(C)CCC1`: the pIC50 was 4.36 in [1] and 4.59 in [2]. Also, the CC50 at 24 h in [3] and in data set [4] was above 100 µM throughout.

For the compound `COc1ccc2c(c1)C(=O)C[C@H]1C(C)(C)CCC[C@]21C` (relative stereo), the pIC50 in data set [1] is 4.54; in [2], 4.75. The CC50 at 24 h in [3] and in data set [4] was above 100 µM in each case.
